Laboratory results from ChEMBL document CHEMBL5653631, “A Potent and Selective ULK1 Inhibitor Suppresses Autophagy and Sensitizes Cancer Cells to Nutrient Stress” (iScience, 2018).

Tests used:
[1] = biological target: Serine/threonine-protein kinase Chk2 (Homo sapiens) (UniProt O96017); assay: Inhibition of human recombinant CHK2 at 40 nM in presence of ATP by radiometric assay relative to control
[2] = biological target: Serine/threonine-protein kinase ATR (Homo sapiens) (UniProt Q13535); assay: Inhibition of human recombinant ATR at 40 nM related to control ULK1
Procedure, shortened: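 Radiometric activity assays in a panel of 327 human recombinant kinases, each run in duplicate at one inhibitor concentration. Activity remaining is expressed as percent of vehicle control, and percent inhibition is calculated as 100% minus percent activity remaining.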

[3] = biological target: Misshapen-like kinase 1 (Homo sapiens) (UniProt Q8N4C8); assay: Inhibition of human recombinant MINK at 15 nM related to control ULK1
[4] = biological target: T1, Serine/threonine-protein kinase Chk1 (Homo sapiens) (UniProt O14757); assay: Inhibition of human recombinant CHK1 at 15 nM related to control ULK1
T1 sequence (whole entry): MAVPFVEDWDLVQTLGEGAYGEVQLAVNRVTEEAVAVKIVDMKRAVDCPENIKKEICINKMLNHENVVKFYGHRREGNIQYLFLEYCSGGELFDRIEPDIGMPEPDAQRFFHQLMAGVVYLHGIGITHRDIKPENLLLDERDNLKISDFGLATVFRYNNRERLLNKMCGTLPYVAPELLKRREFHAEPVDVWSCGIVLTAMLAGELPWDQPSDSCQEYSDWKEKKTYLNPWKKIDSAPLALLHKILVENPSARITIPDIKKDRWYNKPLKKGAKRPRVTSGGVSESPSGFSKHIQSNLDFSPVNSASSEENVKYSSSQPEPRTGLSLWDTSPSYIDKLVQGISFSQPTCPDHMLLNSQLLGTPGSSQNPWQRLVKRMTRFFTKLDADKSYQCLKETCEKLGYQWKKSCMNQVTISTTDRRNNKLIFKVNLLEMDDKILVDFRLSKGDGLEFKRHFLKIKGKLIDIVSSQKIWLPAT

[5] = biological target: Serine/threonine-protein kinase 26 (Homo sapiens) (UniProt Q9P289); assay: Inhibition of human recombinant MST4 at 15 nM in presence of ATP by radiometric assay relative to control
[6] = biological target: T2, Tyrosine-protein kinase ZAP-70 (Homo sapiens) (UniProt P43403); assay: Inhibition of human recombinant ZAP70 at 15 nM in presence of ATP by radiometric assay relative to control
T2 sequence (whole entry): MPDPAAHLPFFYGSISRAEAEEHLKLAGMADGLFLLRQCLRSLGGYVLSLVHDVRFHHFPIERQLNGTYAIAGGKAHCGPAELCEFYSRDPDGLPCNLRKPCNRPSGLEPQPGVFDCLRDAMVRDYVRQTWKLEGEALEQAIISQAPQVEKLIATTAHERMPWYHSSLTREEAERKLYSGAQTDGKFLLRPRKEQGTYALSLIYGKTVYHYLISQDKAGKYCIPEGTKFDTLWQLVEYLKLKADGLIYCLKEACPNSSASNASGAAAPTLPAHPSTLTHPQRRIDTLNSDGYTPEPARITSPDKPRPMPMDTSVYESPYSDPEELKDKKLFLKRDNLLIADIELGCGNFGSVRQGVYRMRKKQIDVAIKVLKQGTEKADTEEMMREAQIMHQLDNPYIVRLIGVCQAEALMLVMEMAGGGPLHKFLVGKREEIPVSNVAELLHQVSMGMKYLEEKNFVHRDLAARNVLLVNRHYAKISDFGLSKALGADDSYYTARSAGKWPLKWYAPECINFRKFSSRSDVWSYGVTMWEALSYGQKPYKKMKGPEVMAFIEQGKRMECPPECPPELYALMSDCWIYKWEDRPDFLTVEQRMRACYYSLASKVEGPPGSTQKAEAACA

[7] = biological target: T3, Calcium/calmodulin-dependent protein kinase type IV (Homo sapiens) (UniProt Q16566); assay: Inhibition of human recombinant CaMK4 at 500 nM in presence of ATP by radiometric assay relative to control
T3 sequence (whole entry): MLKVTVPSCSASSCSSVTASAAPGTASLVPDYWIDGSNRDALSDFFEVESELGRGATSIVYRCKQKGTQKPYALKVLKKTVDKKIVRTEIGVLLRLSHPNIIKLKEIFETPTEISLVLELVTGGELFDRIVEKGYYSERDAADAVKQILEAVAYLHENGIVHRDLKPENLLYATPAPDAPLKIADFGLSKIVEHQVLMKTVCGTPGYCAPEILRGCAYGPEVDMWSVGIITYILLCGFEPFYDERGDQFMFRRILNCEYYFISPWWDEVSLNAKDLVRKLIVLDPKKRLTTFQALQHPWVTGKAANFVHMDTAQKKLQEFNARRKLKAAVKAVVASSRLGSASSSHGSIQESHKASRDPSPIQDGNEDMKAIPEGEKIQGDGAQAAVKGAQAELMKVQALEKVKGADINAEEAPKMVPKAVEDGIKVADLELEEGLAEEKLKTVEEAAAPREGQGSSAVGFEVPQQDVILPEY

[8] = biological target: STE20-like serine/threonine-protein kinase (Homo sapiens) (UniProt Q9H2G2); assay: Inhibition of human recombinant SLK at 500 nM in presence of ATP by radiometric assay relative to control
[9] = biological target: Tau-tubulin kinase 2 (Homo sapiens) (UniProt Q6IQ55); assay: Inhibition of human recombinant TTBK2 at 500 nM in presence of ATP by radiometric assay relative to control
[10] = biological target: T4, NUAK family SNF1-like kinase 1 (Homo sapiens) (UniProt O60285); assay: Inhibition of human recombinant NuaK1 at 500 nM related to control ULK1
T4 sequence (whole entry): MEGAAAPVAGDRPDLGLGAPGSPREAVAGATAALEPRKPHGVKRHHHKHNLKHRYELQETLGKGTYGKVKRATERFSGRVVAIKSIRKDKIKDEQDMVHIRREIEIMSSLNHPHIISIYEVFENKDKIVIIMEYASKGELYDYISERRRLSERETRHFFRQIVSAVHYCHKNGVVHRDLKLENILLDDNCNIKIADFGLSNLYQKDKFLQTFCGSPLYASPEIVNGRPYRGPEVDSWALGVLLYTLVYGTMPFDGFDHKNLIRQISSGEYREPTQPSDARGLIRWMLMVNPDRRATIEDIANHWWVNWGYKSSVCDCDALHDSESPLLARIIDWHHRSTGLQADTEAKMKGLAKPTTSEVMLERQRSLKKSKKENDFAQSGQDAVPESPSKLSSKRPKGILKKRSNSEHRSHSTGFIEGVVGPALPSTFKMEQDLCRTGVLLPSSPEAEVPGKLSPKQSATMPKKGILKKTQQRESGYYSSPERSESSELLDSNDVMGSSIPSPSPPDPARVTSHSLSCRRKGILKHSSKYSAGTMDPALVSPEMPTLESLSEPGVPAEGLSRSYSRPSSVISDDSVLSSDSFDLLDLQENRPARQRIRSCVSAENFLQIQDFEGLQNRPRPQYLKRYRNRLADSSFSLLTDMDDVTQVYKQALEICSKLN

Serine/threonine-protein kinase Chk2 (Homo sapiens), sequence (O96017 whole entry): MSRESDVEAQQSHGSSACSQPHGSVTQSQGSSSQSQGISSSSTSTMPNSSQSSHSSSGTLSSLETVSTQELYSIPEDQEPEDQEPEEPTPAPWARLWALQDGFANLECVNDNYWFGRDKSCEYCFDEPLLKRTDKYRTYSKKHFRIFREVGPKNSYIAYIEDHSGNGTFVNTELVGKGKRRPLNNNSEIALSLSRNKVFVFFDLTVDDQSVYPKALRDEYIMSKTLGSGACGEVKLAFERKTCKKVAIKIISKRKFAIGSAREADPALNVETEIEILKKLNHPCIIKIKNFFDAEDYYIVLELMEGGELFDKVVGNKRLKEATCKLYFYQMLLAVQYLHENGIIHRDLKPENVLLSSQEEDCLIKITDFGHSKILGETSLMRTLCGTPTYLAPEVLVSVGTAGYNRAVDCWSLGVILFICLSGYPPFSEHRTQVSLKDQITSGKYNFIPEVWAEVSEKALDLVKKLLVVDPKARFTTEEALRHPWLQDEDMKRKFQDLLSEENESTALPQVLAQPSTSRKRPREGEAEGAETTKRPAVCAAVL
Misshapen-like kinase 1 (Homo sapiens), sequence (Q8N4C8 whole entry, looked up): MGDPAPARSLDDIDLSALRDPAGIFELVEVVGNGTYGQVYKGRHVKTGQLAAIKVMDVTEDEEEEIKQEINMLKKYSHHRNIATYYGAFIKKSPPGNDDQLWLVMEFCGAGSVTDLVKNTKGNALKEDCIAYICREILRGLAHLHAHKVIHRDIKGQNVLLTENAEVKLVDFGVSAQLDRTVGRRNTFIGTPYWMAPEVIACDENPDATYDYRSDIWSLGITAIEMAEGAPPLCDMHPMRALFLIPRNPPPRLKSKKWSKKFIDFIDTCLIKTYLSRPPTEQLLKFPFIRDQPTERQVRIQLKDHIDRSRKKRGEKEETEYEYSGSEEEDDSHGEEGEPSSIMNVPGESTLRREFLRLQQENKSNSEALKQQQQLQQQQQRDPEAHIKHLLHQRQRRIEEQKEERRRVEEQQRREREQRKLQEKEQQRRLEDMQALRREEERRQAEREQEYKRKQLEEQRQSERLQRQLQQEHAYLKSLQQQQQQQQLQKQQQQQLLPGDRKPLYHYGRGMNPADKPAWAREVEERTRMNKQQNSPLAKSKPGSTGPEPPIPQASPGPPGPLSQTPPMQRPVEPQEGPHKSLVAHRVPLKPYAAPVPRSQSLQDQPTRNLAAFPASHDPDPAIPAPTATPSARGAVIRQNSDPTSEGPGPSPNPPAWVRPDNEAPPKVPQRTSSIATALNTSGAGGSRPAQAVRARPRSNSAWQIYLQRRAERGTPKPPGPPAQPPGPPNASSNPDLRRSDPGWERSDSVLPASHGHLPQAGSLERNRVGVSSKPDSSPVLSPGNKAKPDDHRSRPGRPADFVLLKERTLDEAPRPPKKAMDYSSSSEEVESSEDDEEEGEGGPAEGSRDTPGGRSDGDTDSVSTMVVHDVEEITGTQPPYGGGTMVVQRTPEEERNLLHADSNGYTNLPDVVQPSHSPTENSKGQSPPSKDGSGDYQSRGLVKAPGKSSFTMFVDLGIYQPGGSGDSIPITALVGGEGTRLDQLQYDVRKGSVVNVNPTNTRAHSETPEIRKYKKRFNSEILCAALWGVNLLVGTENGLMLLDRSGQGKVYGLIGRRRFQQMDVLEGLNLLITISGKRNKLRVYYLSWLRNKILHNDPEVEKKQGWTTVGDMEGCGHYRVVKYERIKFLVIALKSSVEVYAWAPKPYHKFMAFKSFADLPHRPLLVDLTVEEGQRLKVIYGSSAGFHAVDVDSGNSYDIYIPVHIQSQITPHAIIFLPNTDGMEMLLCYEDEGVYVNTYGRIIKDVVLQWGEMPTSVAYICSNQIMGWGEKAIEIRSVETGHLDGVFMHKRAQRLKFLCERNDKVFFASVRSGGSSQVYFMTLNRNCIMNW
Serine/threonine-protein kinase 26 (Homo sapiens), sequence (Q9P289 2-416 limits assumed): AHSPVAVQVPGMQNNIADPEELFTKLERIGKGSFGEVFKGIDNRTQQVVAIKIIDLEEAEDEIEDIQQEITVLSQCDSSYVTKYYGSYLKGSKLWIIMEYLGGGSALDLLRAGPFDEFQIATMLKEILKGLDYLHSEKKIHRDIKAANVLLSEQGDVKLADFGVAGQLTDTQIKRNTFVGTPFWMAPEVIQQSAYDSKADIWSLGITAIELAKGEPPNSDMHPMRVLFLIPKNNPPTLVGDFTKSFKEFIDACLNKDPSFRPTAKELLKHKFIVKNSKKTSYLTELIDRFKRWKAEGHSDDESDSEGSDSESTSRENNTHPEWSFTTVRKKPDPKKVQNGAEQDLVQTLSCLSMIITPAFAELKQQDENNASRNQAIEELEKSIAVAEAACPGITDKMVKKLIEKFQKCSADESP
Tau-tubulin kinase 2 (Homo sapiens), sequence (Q6IQ55 whole entry): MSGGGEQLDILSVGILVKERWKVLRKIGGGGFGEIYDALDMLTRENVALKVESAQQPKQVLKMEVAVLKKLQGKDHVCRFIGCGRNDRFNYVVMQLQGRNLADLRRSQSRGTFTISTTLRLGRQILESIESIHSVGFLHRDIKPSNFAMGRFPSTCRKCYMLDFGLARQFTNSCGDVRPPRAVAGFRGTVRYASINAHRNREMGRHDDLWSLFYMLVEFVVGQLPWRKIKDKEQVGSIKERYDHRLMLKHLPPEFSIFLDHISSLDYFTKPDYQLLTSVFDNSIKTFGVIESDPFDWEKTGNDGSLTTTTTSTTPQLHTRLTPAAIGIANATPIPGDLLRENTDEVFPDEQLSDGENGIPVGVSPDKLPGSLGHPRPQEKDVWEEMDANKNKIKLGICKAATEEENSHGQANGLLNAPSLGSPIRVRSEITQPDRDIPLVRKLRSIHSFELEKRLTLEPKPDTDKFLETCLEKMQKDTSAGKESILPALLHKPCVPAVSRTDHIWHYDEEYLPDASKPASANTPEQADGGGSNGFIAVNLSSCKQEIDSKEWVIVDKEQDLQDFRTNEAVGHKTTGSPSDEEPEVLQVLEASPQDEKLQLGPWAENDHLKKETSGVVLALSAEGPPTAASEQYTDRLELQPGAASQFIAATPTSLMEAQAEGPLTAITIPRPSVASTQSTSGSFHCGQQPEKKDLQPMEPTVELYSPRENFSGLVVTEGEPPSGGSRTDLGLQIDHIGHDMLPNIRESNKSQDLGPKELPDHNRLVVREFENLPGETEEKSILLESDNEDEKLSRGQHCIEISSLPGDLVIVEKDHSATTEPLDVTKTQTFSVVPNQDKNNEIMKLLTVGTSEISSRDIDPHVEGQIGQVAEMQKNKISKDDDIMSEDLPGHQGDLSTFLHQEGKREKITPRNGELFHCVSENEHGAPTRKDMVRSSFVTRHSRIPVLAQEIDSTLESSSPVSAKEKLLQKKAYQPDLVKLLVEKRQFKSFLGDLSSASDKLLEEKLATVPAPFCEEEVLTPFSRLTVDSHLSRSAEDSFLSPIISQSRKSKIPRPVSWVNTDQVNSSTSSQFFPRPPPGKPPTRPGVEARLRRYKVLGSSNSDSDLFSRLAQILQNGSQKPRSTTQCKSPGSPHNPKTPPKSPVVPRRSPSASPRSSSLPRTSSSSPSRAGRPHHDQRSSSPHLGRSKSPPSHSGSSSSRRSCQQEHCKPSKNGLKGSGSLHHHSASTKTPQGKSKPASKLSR
STE20-like serine/threonine-protein kinase (Homo sapiens), sequence (Q9H2G2 whole entry, looked up): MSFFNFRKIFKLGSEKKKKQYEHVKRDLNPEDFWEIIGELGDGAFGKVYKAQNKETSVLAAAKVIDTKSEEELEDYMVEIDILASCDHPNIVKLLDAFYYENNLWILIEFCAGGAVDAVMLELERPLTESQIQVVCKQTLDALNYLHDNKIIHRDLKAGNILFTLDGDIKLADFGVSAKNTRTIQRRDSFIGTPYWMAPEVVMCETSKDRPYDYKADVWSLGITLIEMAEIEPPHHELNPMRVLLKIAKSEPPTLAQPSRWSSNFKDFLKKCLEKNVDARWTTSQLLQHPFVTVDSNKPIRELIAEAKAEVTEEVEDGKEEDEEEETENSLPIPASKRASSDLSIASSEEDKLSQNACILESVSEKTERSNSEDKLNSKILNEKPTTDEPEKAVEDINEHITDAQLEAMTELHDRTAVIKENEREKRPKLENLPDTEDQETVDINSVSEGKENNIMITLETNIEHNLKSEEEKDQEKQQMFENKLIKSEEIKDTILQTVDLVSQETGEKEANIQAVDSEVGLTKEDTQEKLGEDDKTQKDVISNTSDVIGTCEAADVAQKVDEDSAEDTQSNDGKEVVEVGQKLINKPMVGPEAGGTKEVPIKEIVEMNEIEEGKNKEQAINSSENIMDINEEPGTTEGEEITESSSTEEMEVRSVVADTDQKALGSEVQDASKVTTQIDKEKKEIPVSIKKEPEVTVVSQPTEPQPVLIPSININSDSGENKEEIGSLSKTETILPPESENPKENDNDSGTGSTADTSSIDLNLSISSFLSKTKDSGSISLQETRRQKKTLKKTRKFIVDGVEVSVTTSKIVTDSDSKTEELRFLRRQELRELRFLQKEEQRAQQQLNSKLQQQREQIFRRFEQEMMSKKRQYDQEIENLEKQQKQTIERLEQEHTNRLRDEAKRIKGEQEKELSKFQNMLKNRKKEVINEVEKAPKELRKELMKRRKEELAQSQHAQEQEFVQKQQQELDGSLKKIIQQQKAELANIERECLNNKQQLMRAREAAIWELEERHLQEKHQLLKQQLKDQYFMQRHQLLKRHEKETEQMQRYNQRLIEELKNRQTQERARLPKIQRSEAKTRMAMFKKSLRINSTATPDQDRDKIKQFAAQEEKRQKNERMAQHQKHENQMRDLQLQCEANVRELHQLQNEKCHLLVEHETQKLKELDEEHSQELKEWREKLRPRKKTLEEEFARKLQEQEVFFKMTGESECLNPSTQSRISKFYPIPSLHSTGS

O=C(N[C@@H](C1CC1)C(F)(F)F)c1cc(-c2cnn3cc(-c4ccc(F)cc4)cnc23)cs1
inhibition [1]: 0%
fold change (FC) [2]: 0

CC(C)[C@H](NC(=O)c1cc(-c2cnn3cc(-c4ccc(OCCN5CCCCC5)cc4)cnc23)cs1)C(F)(F)F
fold change (FC) [3]: 0.05
fold change (FC) [4]: 0
inhibition [5]: 0%
inhibition [6]: 0%

CNC(=O)c1ccccc1Oc1nc(Nc2cc(OC)c(OC)c(OC)c2)ncc1Br
inhibition [7]: 0%
inhibition [8]: 15%
inhibition [9]: 6%
fold change (FC) [10]: 0.96
